Data set [1] addresses Fibroblast growth factor receptor 2 (Homo sapiens) (UniProt P21802). Put plainly: Induction of FGFR2 receptor relocalization in human KATO III stomach cancer cell line at 100 nM measured for 3 hrs by immunofluorescence assay. The format is cell-based. The settings on record: filed as activator. The method, boiled down:
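KATO III cells treated with 100 nM for 3 or 6 h, fixed in 2% formaldehyde 2 min, blocked 5% BSA 1 h, anti-FGFR2 overnight, Alexa Fluor 488 secondary 1 h, DAPI 10 min; imaged by fluorescence microscopy.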

Data set [2] addresses T1, Protein cereblon/Fibroblast growth factor receptor 2 (Homo sapiens, UniProt P21802+Q96SW2). Kind of data set: PROTAC activity at CRBN/FGFR2 in human KATO III stomach cancer cell line assessed as FGFR2 degradation by measuring FGFR2 expression level upto 300 nM measured for 6 hrs by Western blotting analysis. The format is cell-based. A digest of the protocol:
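KATO III cells treated 6 h across 0.5–10,000 nM (DMSO stock, final DMSO below 0.5%); FGFR2 immunoblotted, quantified as FGFR2/β-actin ratio normalized to DMSO-treated cells, three independent biological experiments; DC50 and Dmax derived from the curve.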

Data set [3] concerns the target T1, Protein cereblon/Fibroblast growth factor receptor 2. Put plainly: PROTAC activity at CRBN/FGFR2 in human KATO III stomach cancer cell line assessed as FGFR2 degradation by measuring FGFR2 expression level at 100 nM measured after 12 hrs by Western blotting analysis relative to control. It is filed as cell-based. The method, boiled down:
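Time course in KATO III cells: FGFR2/β-actin by Western blot at successive treatment times, normalized to DMSO control.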

For data set [4], the target named is Tyrosine-protein kinase ABL1 (Homo sapiens) (UniProt P00519). Kind of data set: Inhibition of human ABL1 at 1000 nM by KINOMEscan analysis relative to control.
The test system of a further data set is NCI-H716. Kind of data set: Antiproliferative activity against human NCI-H716 cells assessed as reduction in cell viability measured for 72 hrs by celltiter-glo reagent based assay. To be noted: NCI-H716, 72 h. It is filed as functional. The method, boiled down:
(§1)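 Cancer lines KATO III, SNU16, NCI-H716, NCI-H1975, MV-4-11 and HEK293T treated 72 h; antiproliferative IC50 given as mean ± s.d. from three independent biological experiments.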

The subject of another data set is NCI-H1975. Put plainly: Antiproliferative activity against human NCI-H1975 cells assessed as reduction in cell viability measured for 72 hrs by celltiter-glo reagent based assay. It is filed as functional. To be noted: NCI-H1975, 72 h. The method, boiled down:
as §1

The nature of data set [5]: Hepatotoxicity in ICR mouse assessed as effect on AST level at 20 mg/kg, po measured for 30 days. It is filed as toxicity, organism-based. To be noted: in vivo, 720 h, time 30 day. A digest of the protocol:
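ICR mice given 20 mg/kg/day orally for 30 days (n = 6), vehicle controls; mortality and clinical signs checked daily, then AST/ALT and creatinine, organ weights, haematology and H&E of heart, liver, spleen, lung, kidney.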

The nature of data set [6]: Clearance in mice at 3 mg/kg, iv measured at 0.083 to 24 hrs by LC-MS/MS analysis. The settings on record: mouse, in vivo.

pIC50: −log10 of the molar value. Active and inactive are the calls of the source. No cut-off for these calls is given here.

T1 sequence (P21802 22-821 limits assumed): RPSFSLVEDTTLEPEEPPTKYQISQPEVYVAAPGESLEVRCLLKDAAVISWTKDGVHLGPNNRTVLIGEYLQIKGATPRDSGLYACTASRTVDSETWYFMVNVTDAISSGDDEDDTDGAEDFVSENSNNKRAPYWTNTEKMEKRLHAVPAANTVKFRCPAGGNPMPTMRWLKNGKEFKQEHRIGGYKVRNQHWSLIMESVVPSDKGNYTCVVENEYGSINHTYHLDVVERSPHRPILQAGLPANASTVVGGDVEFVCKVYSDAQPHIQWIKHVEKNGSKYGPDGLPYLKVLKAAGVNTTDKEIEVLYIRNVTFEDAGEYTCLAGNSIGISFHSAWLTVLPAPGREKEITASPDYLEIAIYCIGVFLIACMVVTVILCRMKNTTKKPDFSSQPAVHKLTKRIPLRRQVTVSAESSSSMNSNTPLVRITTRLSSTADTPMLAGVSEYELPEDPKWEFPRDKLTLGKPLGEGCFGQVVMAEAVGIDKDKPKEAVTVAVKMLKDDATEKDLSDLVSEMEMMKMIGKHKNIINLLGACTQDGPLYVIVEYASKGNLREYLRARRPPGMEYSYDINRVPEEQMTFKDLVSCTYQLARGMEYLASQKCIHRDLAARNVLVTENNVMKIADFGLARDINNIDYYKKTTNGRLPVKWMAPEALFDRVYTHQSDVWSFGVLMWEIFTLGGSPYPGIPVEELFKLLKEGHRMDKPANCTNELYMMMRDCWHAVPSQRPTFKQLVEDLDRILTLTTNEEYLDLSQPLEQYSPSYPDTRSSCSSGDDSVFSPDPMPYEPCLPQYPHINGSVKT
T1 sequence (Q96SW2 whole entry partner): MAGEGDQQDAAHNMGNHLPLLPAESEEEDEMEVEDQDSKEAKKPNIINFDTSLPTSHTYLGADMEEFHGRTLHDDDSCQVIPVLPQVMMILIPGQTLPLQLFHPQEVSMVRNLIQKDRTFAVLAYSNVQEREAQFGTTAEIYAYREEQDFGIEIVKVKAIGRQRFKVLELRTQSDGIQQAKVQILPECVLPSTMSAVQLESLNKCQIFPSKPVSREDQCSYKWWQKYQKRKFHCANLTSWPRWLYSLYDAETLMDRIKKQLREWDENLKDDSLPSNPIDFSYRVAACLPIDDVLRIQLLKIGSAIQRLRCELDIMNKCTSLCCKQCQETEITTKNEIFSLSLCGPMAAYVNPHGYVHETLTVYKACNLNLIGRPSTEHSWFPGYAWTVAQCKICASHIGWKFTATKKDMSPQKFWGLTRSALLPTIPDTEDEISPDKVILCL
Chain of Fibroblast growth factor receptor 2 (Homo sapiens) (P21802 22-821 limits assumed): as the sequence (P21802 22-821 limits assumed) above
Chain of Tyrosine-protein kinase ABL1 (Homo sapiens) (P00519 whole entry): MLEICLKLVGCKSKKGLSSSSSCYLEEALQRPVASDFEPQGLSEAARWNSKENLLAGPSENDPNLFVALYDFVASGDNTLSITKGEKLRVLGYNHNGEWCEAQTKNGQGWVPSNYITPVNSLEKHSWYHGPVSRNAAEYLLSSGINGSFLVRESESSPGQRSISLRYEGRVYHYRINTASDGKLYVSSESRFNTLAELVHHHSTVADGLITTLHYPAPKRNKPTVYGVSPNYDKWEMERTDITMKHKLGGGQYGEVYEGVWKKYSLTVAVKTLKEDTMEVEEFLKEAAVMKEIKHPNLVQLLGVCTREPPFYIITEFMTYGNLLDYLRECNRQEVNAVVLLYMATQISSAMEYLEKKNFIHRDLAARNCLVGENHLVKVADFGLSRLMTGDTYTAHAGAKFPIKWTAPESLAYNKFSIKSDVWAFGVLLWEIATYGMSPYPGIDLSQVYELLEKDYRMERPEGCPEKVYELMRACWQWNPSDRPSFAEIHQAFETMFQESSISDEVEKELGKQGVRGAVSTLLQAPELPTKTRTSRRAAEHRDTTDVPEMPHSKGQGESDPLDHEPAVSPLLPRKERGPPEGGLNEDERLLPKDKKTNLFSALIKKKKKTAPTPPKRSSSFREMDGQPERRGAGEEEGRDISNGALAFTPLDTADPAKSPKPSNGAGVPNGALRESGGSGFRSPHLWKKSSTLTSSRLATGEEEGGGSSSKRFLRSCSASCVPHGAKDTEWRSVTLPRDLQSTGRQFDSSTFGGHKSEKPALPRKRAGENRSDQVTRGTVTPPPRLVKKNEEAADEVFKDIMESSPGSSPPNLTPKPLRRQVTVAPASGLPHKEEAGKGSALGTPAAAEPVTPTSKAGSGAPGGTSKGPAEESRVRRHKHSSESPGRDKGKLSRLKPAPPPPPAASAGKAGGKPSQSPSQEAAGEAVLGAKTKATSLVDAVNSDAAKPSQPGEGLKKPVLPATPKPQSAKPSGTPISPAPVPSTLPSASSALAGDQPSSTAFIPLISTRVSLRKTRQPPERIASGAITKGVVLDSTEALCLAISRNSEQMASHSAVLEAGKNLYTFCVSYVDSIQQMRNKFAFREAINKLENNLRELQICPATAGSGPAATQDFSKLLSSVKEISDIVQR

`COc1cc(OC)c(Cl)c(NC(=O)N(C)c2cc(Nc3ccc(N4CCN(C(=O)C5CCN(c6ccc7c(c6)C(=O)N(C6CCC(=O)NC6=O)C7=O)CC5)CC4)cc3)ncn2)c1Cl` (stereo not drawn): in data set [1], the result was Active. In data set [2], the result was inactive. Further, the results for the Activity in data set [3] and in data set [5] were 90% and “Non-Toxic”, respectively. Also, in data set [4], the inhibition was 47%. Moreover, the results for the pIC50 with NCI-H716 and with NCI-H1975 were 8.49 and under 5.00, respectively. The clearance in data set [6] was 121 mL/min/kg.

For the origin of these results see ChEMBL document CHEMBL5338796, “Discovery of a Selective and Orally Bioavailable FGFR2 Degrader for Treating Gastric Cancer” (J Med Chem, 2023).
